Measurements published in ChEMBL document CHEMBL1134263, “Syntheses and evaluation of quinoline derivatives as novel retinoic acid receptor alpha antagonists” (Bioorg Med Chem Lett, 2001).

Legend:
[1] = system: HL-60; test: Agonistic activity was evaluated by HL-60 cell differentiation activity; format: functional, Homo sapiens
Procedure, shortened: (§1)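 HL-60 cell differentiation was read out as CD11b expression, used as the differentiation marker.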

[2] = biological target: T1, Retinoic acid receptor beta (Homo sapiens) (UniProt P10826); test: Retinoid activity at Retinoic acid receptor beta was evaluated relative to that of All-trans retinoic acids(Mean of ATRA EC50 = 1.02 nM)
T1 sequence (whole entry): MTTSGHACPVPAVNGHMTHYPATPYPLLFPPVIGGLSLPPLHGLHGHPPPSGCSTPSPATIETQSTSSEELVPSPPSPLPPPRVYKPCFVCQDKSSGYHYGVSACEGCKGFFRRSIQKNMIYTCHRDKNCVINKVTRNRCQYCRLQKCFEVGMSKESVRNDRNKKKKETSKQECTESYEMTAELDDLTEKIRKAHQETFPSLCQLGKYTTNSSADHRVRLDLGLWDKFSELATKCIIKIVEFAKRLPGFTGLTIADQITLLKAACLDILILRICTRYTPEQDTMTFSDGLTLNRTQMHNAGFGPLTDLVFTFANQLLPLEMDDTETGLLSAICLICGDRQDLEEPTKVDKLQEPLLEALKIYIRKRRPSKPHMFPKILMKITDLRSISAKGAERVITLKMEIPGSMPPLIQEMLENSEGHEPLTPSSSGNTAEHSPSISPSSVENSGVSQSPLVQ
Procedure, shortened: (§2)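 Gene transcription was induced in a co-transfection transactivation assay at each RAR subtype. Full dose-response curves started from 0.1 nM. EC30 is the concentration giving 30% of the maximal observed response. The reported value is the mean of EC30/ATRA EC30. Activity was taken as not detectable when EC30 > 3000 nM.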

[3] = biological target: T1, Retinoic acid receptor beta (Homo sapiens); test: In vitro binding affinity towards Retinoic acid receptor beta evaluated relative to that of All-trans retinoic acids(Mean of ATRA IC50 = 0.52 nM)
[4] = biological target: T2, Retinoic acid receptor gamma (Homo sapiens) (UniProt P13631); test: Retinoid activity at Retinoic acid receptor gamma was evaluated relative to that of All-trans retinoic acids(Mean of ATRA EC50 = 0.26 nM); procedure, shortened: as §2
T2 sequence (whole entry): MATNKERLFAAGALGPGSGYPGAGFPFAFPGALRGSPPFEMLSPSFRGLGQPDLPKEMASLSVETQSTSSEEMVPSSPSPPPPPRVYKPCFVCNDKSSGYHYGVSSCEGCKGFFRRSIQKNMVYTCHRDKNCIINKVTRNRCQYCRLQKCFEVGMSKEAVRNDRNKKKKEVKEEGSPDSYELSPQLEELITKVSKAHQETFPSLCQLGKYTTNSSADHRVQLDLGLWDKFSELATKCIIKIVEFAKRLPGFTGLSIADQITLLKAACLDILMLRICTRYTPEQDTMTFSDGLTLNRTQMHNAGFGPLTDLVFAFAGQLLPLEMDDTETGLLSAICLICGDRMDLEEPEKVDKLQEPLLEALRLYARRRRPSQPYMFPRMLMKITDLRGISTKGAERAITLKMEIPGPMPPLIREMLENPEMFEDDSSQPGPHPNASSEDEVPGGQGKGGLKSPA

[5] = biological target: T2, Retinoic acid receptor gamma (Homo sapiens); test: In vitro binding affinity towards Retinoic acid receptor gamma evaluated relative to that of All-trans retinoic acids(Mean of ATRA IC50 = 0.42 nM); Not detectable
[6] = biological target: T3, Retinoic acid receptor alpha (Homo sapiens) (UniProt P10276); test: Retinoid activity at Retinoic acid receptor alpha was evaluated relative to that of All-trans retinoic acids(Mean of ATRA EC50 = 1.06 nM); procedure, shortened: as §2
T3 sequence (whole entry): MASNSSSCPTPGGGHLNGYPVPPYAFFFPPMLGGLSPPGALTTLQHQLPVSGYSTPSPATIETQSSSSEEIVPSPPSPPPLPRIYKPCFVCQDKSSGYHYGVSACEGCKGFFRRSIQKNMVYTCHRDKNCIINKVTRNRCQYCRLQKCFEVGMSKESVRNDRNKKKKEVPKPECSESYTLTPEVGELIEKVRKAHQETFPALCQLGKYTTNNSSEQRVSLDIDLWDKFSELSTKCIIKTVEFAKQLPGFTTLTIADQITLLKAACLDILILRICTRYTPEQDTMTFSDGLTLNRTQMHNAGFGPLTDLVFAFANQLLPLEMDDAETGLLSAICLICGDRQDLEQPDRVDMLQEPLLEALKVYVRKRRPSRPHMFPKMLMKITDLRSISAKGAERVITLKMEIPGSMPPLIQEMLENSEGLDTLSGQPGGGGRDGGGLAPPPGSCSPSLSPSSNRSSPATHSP

[7] = biological target: T3, Retinoic acid receptor alpha (Homo sapiens); test: In vitro binding affinity towards Retinoic acid receptor alpha evaluated relative to that of All-trans retinoic acids(Mean of ATRA IC50 = 0.66 nM)
[8] = biological target: T2, Retinoic acid receptor gamma (Homo sapiens); test: In vitro binding affinity towards Retinoic acid receptor gamma evaluated relative to that of All-trans retinoic acids(Mean of ATRA IC50 = 0.42 nM)
[9] = system: HL-60; test: Agonistic activity was evaluated by HL-60 cell differentiation activity; Not detectable; format: functional, Homo sapiens; procedure, shortened: as §1
[10] = biological target: T4, Retinoic acid receptor alpha (Homo sapiens, UniProt P10276); test: Antagonistic activity was evaluated in terms of inhibition of Retinoic acid receptor alpha transactivation by ATRA (50 nM); format: functional
T4 sequence (P10276 whole entry): T3 sequence (whole entry)

[11] = biological target: T3, Retinoic acid receptor alpha (Homo sapiens); test: Retinoid activity at Retinoic acid receptor alpha was evaluated relative to that of All-trans retinoic acids(Mean of ATRA EC50 = 1.06 nM); Not detectable; procedure, shortened: as §2
[12] = biological target: T5, Retinoic acid receptor gamma (Homo sapiens, UniProt P13631); test: Antagonistic activity was evaluated in terms of inhibition of Retinoic acid receptor gamma transactivation by ATRA (50 nM); Not detectable; format: functional
T5 sequence (P13631 whole entry): T2 sequence (whole entry)

[13] = biological target: T6, Retinoic acid receptor beta (Homo sapiens, UniProt P10826); test: Antagonistic activity was evaluated in terms of inhibition of Retinoic acid receptor beta transactivation by ATRA (50 nM); Not detectable; format: functional
T6 sequence (P10826 whole entry): T1 sequence (whole entry)

[14] = system: HL-60; test: Antagonistic activity was evaluated in terms of inhibition of HL-60 cell differentiation activity by ATRA (10 nM); format: functional, cell-based; settings: Homo sapiens
Procedure, shortened: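 HL-60 cells were induced to differentiate with ATRA (10 nM). Antagonism was scored as inhibition of that differentiation, read out as CD11b expression.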

| SMILES | ED30 [1] [µM] | Relative EC30 [2] | Relative IC50 [3] | Relative EC30 [4] | Relative IC50 [5] | Relative EC30 [6] | Relative IC50 [7] | Relative IC50 [8] | ED30 [9] [µM] | IC50 [10] [µM] | Relative EC30 [11] | IC50 [12] [µM] | IC50 [13] [µM] | IC50 [14] [µM] |
| --- | --- | --- | --- | --- | --- | --- | --- | --- | --- | --- | --- | --- | --- | --- |
| CC(C)c1cccc2ccc(-c3ccc(-c4ccc(C(=O)O)cc4)[nH]3)nc12 | 2.5 | 97 | 579 | 5770 | > 1000 | 3 | 5.7 |  |  |  |  |  |  |  |
| CC(C)c1cccc2c(Cl)cc(-c3ccc(-c4ccc(C(=O)O)cc4)[nH]3)nc12 | 0.1 | 17 | 79 | 1160 |  | 1.9 | 1.3 | 251 |  |  |  |  |  |  |
| Cc1cc(-c2ccc(-c3ccc(C(=O)O)cc3)[nH]2)nc2c(C(C)C)cccc12 | 0.1 | 16 | 71 | 903 |  | 2.8 | 1.7 | 141 |  |  |  |  |  |  |
| CC(C)c1cccc2c(-c3ccccc3)cc(-c3ccc(-c4ccc(C(=O)O)cc4)[nH]3)nc12 |  |  | 535 | > 3000 |  |  | 1.8 | 432 | >10 | 0.0312 | > 3000 | > 3 | > 3 | 0.0064 |
| CCc1cc(-c2ccc(-c3ccc(C(=O)O)cc3)[nH]2)nc2c(C(C)C)cccc12 |  | 22 | 32 | 180 |  | 2.5 | 0.7 | 22 | >10 |  |  |  |  | 0.017 |
| COc1cc(-c2ccc(-c3ccc(C(=O)O)cc3)[nH]2)nc2c(C(C)C)cccc12 |  | 38 | 475 | 4460 |  |  | 0.8 | 834 | >10 |  | > 3000 |  |  | 0.0016 |
